# Test results reported in ChEMBL document CHEMBL4477166, “18β-Glycyrrhetinic Acid Derivatives Possessing a Trihydroxylated A Ring Are Potent Gram-Positive Antibacterial Agents” (2016).
# Calls of active or inactive are those of the source. No cut-off for these calls is given here.
# Assays:
# [1] = tested on: Escherichia coli; experiment: Antibacterial activity against Escherichia coli ATCC 25922 measured after overnight incubation by microplate dilution assay; format: functional
# [2] = tested on: Bacillus subtilis; experiment: Antibacterial activity against Bacillus subtilis ATCC 6051 by microdilution assay; format: functional
# Summary of the method: (§1)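 Turbidimetric broth microdilution. Log-phase cells were washed and resuspended in broth (LB at 37 °C for B. subtilis and S. aureus; oat bran broth at 28 °C for S. scabies) and seeded at 1 × 10⁵ CFU/mL. Twofold serial dilutions were made with DMSO ≤1% (v/v). A620 was read, then plates were incubated with vigorous shaking. MIC was the lowest concentration with no apparent growth versus vehicle-only medium without cells. Run in triplicate.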
# [3] = tested on: Streptomyces scabiei; experiment: Antibacterial activity against Streptomyces scabiei CGMCC4.7610246 by microdilution assay; format: functional; summary of the method: as §1
# [4] = tested on: Staphylococcus aureus; experiment: Antibacterial activity against Staphylococcus aureus ATCC 25923 by microdilution assay; format: functional; summary of the method: as §1
# [5] = tested on: Staphylococcus aureus; experiment: Antibacterial activity against methicillin-resistant Staphylococcus aureus by microdilution assay; format: functional
# Summary of the method: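 Log-phase cells seeded at 1 × 10⁵ CFU/mL. Twofold serial dilutions made in broth with DMSO cosolvent, at most 1% v/v. Turbidity read at 620 nm before and after incubation with vigorous shaking. MIC is the lowest concentration with no apparent growth versus the medium-plus-vehicle control. Run in triplicate.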
# [6] = tested on: Escherichia coli; experiment: Antibacterial activity against Escherichia coli at 100 uM measured after 5 to 6 hrs by microdilution assay; format: functional, organism-based
# [7] = tested on: Pseudomonas aeruginosa; experiment: Antibacterial activity against Pseudomonas aeruginosa at 100 uM measured after 5 to 6 hrs by microdilution assay; format: functional, organism-based
# [8] = tested on: Pseudomonas aeruginosa; experiment: Antibacterial activity against multi-drug resistant Pseudomonas aeruginosa at 100 uM measured after 5 to 6 hrs by microdilution assay; format: functional, organism-based
# Summary of the method: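 Log-phase cells seeded at 1 × 10⁵ CFU/mL. Single-dose screen at 100 μM, with DMSO cosolvent at most 1% v/v. Growth measured turbidimetrically at 620 nm, before and after incubation with vigorous shaking.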
# [9] = tested on: Staphylococcus aureus; experiment: Effect on lytM expression in Staphylococcus aureus ATCC 25923 at 0.5 times MIC by qRT-PCR analysis; format: functional, organism-based
# Summary of the method: (§2)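 Bacteria were grown in broth with compound at 0.5 × MIC or vehicle to exponential phase (OD620 = 0.4) and then pelleted. Total RNA was reverse-transcribed, and SYBR-based real-time PCR was run against housekeeping genes. Relative expression versus control was calculated by 2^−ΔΔCT. Mean ± SEM, n = 3, significance at p < 0.05.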
# [10] = tested on: Bacillus subtilis; experiment: Reduction in mmD expression in Bacillus subtilis ATCC 6051 at 0.5 times MIC by qRT-PCR analysis relative to control; format: functional, organism-based; summary of the method: as §2
# [11] = tested on: Staphylococcus aureus; experiment: Reduction in narG expression in Staphylococcus aureus ATCC 25923 at 0.5 times MIC by qRT-PCR analysis relative to control; format: functional, organism-based; summary of the method: as §2
# [12] = tested on: Staphylococcus aureus; experiment: Reduction in narG expression in methicillin-resistant Staphylococcus aureus at 0.5 times MIC by qRT-PCR analysis relative to control; format: functional, organism-based
# Summary of the method: (§3)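 MRSA grown in broth containing either 0.5 × MIC of test compound or vehicle alone. Cells harvested at exponential phase (OD₆₂₀ = 0.4). Total RNA reverse-transcribed, then SYBR-based real-time PCR run. Relative expression computed by the 2^−ΔΔCT method against the vehicle control or the parent-acid-treated group. Mean ± SEM, n = 3; significance set at p < 0.05.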
# [13] = tested on: Streptomyces scabiei; experiment: Reduction in p450 expression in Streptomyces scabiei CGMCC4.7610246 at 0.5 times MIC by qRT-PCR analysis relative to control; format: functional, organism-based; summary of the method: as §2
# [14] = tested on: Bacillus subtilis; experiment: Upregulation of yhdT expression in Bacillus subtilis ATCC 6051 at 0.5 times MIC by qRT-PCR analysis relative to control; format: functional, organism-based; summary of the method: as §2
# [15] = tested on: Bacillus subtilis; experiment: Upregulation of yqhB expression in Bacillus subtilis ATCC 6051 at 0.5 times MIC by qRT-PCR analysis relative to control; format: functional, organism-based; summary of the method: as §2
# [16] = tested on: Staphylococcus aureus; experiment: Upregulation of seaR expression in Staphylococcus aureus ATCC 25923 at 0.5 times MIC by qRT-PCR analysis relative to control; format: functional, organism-based; summary of the method: as §2
# [17] = tested on: Staphylococcus aureus; experiment: Upregulation of hla expression in Staphylococcus aureus ATCC 25923 at 0.5 times MIC by qRT-PCR analysis relative to control; format: functional, organism-based; summary of the method: as §2
# [18] = tested on: Staphylococcus aureus; experiment: Inhibition of seaR expression in methicillin-resistant Staphylococcus aureus at 0.5 times MIC by qRT-PCR analysis relative to control; format: functional, organism-based; summary of the method: as §3
# [19] = tested on: Staphylococcus aureus; experiment: Inhibition of hla expression in methicillin-resistant Staphylococcus aureus at 0.5 times MIC by qRT-PCR analysis relative to control; format: functional, organism-based; summary of the method: as §3
SMILES,MIC [1] [µg/mL],MIC [2] [µg/mL],MIC [3] [µg/mL],MIC [4] [µg/mL],MIC [5] [µg/mL],Activity [6],Activity [7],Activity [8],Activity [9],Activity [10],Activity [11],Activity [12],Activity [13],Activity [14],Activity [15],Activity [16],Activity [17],inhibition [18],inhibition [19]
CC1(C)CC[C@H](O)[C@]2(C)[C@H]3CC=C4[C@@H]5C[C@@](C)(C(=O)O)CC[C@]5(C)CC[C@@]4(C)[C@]3(C)CC[C@@H]12,> 250,,,,,,,,,,,,,,,,,,
CC1(C)[C@@H](O)[C@@H](O)[C@H](O)[C@]2(C)[C@H]3CC=C4[C@@H]5C[C@@](C)(C(=O)O)CC[C@]5(C)CC[C@@]4(C)[C@]3(C)CC[C@@H]12,,> 31.2,31.2,15.6,> 32,inactive,inactive,inactive,,,,,,,,,,,
CC1(C)[C@@H](O)[C@@H](O)[C@H](O)[C@]2(C)[C@H]3CC=C4[C@@H]5C[C@@](C)(C(=O)OCc6ccccc6Cl)CC[C@]5(C)CC[C@@]4(C)[C@]3(C)CC[C@@H]12,,> 50,> 50,> 50,> 50,inactive,inactive,inactive,,,,,,,,,,,
CCCCCOC(=O)[C@@]1(C)CC[C@]2(C)CC[C@]3(C)C(=CC(=O)[C@@H]4[C@@]5(C)[C@@H](O)[C@H](O)[C@H](O)C(C)(C)[C@@H]5CC[C@]43C)[C@@H]2C1,,> 50,> 50,> 50,> 50,inactive,inactive,inactive,,,,,,,,,,,
CC1(C)C(=O)C=C[C@]2(C)[C@H]3C(=O)C=C4[C@@H]5C[C@@](C)(C(=O)OCc6ccccc6)CC[C@]5(C)CC[C@@]4(C)[C@]3(C)CC[C@@H]12,,> 50,> 50,> 50,> 50,inactive,inactive,inactive,,,,,,,,,,,
CC1(C)[C@@H](O)[C@@H](O)[C@H](O)[C@]2(C)[C@H]3CC=C4[C@@H]5C[C@@](C)(C(=O)OCc6ccccc6)CC[C@]5(C)CC[C@@]4(C)[C@]3(C)CC[C@@H]12,,> 36.9,> 36,> 36.9,8,inactive,inactive,inactive,,,,,,,,,,,
CC1(C)[C@H](O)[C@@H]2O[C@@H]2[C@]2(C)[C@H]3CC=C4[C@@H]5C[C@@](C)(C(=O)OCc6ccccc6)CC[C@]5(C)CC[C@@]4(C)[C@]3(C)CC[C@@H]12,,> 50,> 50,> 50,> 50,inactive,inactive,inactive,,,,,,,,,,,
CCCOC(=O)[C@@]1(C)CC[C@]2(C)CC[C@]3(C)C(=CC(=O)[C@@H]4[C@@]5(C)[C@@H](O)[C@H](O)[C@H](O)C(C)(C)[C@@H]5CC[C@]43C)[C@@H]2C1,,> 34.8,4.3,4.3,2,inactive,inactive,inactive,,,,,,,,,,,
CC1(C)[C@@H](O)[C@@H](O)[C@H](O)[C@]2(C)[C@H]3CC=C4[C@@H]5C[C@@](C)(C(=O)OCc6ccc([N+](=O)[O-])cc6)CC[C@]5(C)CC[C@@]4(C)[C@]3(C)CC[C@@H]12,,> 50,> 50,> 50,> 50,inactive,inactive,inactive,,,,,,,,,,,
CC1(C)[C@@H](O)CC[C@]2(C)[C@H]3C(=O)C=C4[C@@H]5C[C@@](C)(C(=O)O)CC[C@]5(C)CC[C@@]4(C)[C@]3(C)CC[C@@H]12 [ENOXOLONE],,> 50,> 50,> 50,> 50,inactive,inactive,inactive,inactive,inactive,inactive,inactive,Active,Active,Active,Active,Active,Active,Active
CCCCCOC(=O)[C@@]1(C)CC[C@]2(C)CC[C@]3(C)C(=CC[C@@H]4[C@@]5(C)[C@@H](O)[C@H](O)[C@H](O)C(C)(C)[C@@H]5CC[C@]43C)[C@@H]2C1,,> 50,> 50,> 50,> 50,inactive,inactive,inactive,,,,,,,,,,,
CC1(C)C(=O)C=C[C@]2(C)[C@H]3CC=C4[C@@H]5C[C@@](C)(C(=O)OCc6ccccc6)CC[C@]5(C)CC[C@@]4(C)[C@]3(C)CC[C@@H]12,,> 34.6,34.6,> 34.6,> 32,inactive,inactive,inactive,,,,,,,,,,,
CCCCOC(=O)[C@@]1(C)CC[C@]2(C)CC[C@]3(C)C(=CC(=O)[C@@H]4[C@@]5(C)[C@@H](O)[C@H](O)[C@H](O)C(C)(C)[C@@H]5CC[C@]43C)[C@@H]2C1,,> 35.7,4.4,> 35.7,4,inactive,inactive,inactive,,,,,,,,,,,
CC1(C)C(=O)[C@@H]2O[C@@H]2[C@]2(C)[C@H]3CC=C4[C@@H]5C[C@@](C)(C(=O)OCc6ccccc6)CC[C@]5(C)CC[C@@]4(C)[C@]3(C)CC[C@@H]12,,> 50,> 50,> 50,> 50,inactive,inactive,inactive,,,,,,,,,,,
CC1(C)[C@@H](O)[C@@H]2O[C@@H]2[C@]2(C)[C@H]3C(=O)C=C4[C@@H]5C[C@@](C)(C(=O)OCc6ccccc6)CC[C@]5(C)CC[C@@]4(C)[C@]3(C)CC[C@@H]12,,> 50,> 50,> 50,> 50,inactive,inactive,inactive,,,,,,,,,,,
CC1(C)[C@@H](O)[C@@H](O)[C@H](O)[C@]2(C)[C@H]3CC=C4[C@@H]5C[C@@](C)(C(=O)OCc6ccccc6[N+](=O)[O-])CC[C@]5(C)CC[C@@]4(C)[C@]3(C)CC[C@@H]12,,> 50,> 50,> 50,> 50,inactive,inactive,inactive,,,,,,,,,,,
CC1(C)[C@H](O)[C@@H](O)[C@H](O)[C@]2(C)[C@H]3C(=O)C=C4[C@@H]5C[C@@](C)(C(=O)O)CC[C@]5(C)CC[C@@]4(C)[C@]3(C)CC[C@@H]12,,> 50,> 50,> 50,> 50,inactive,inactive,inactive,,,,,,,,,,,
CC(C)OC(=O)[C@@]1(C)CC[C@]2(C)CC[C@]3(C)C(=CC(=O)[C@@H]4[C@@]5(C)[C@@H](O)[C@H](O)[C@H](O)C(C)(C)[C@@H]5CC[C@]43C)[C@@H]2C1,,> 34.8,> 34.8,> 34.8,8,inactive,inactive,inactive,,,,,,,,,,,
CC1(C)[C@@H](O)[C@@H](O)[C@H](O)[C@]2(C)[C@H]3C(=O)C=C4[C@@H]5C[C@@](C)(C(=O)OCc6ccccc6[N+](=O)[O-])CC[C@]5(C)CC[C@@]4(C)[C@]3(C)CC[C@@H]12,,> 50,> 50,> 50,> 50,inactive,inactive,inactive,,,,,,,,,,,
